Assay results: ChEMBL document CHEMBL1932939, “Synthesis and cytotoxic evaluation of thiourea and N-bis-benzothiazole derivatives: a novel class of cytotoxic agents” (Bioorg Med Chem Lett, 2012)
pIC50: −log10 of the molar value.

Tests used:
THP-1 [1] = assay: Cytotoxicity against human THP1 cells after 48 hrs by MTT assay; type: functional, cell-based; conditions: THP-1, 48 h
How it was run: (§1)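 IC50 is taken as the concentration that gives a 50% drop in cell number relative to control cultures grown without inhibitor. Etoposide serves as the standard positive-control drug.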

U-937 = assay: Cytotoxicity against human U937 cells after 48 hrs by MTT assay; type: functional, cell-based; how it was run: as §1
B16-F10 = assay: Cytotoxicity against mouse B16F10 cells after 48 hrs by MTT assay; type: functional, cell-based; conditions: B16-F10, 48 h; how it was run: as §1
THP-1 [2] = assay: Ratio of IC50 for mouse B16F10 cells to IC50 for human THP1 cells after 48 hrs by MTT assay; type: functional
THP-1 [3] = assay: Ratio of IC50 for human U937 cells to IC50 for human THP1 cells after 48 hrs by MTT assay; type: functional

SMILES | pIC50 (THP-1 [1]) | pIC50 (U-937; Homo sapiens, U-937, 48 h) | pIC50 (B16-F10) | pIC50 (U-937; u-937) | Ratio IC50 (THP-1 [2]) | Ratio IC50 (THP-1 [3])
S=C(Nc1ccccc1)Nc1nc2ccccc2s1 | 4.44 | < 4.30 | < 4.30 |  |  | 
Fc1ccc(NC(=S)Nc2nc3ccccc3s2)cc1 | 4.57 | 4.49 | < 4.30 |  |  | 
S=C(Nc1ccc(Cl)cc1)Nc1nc2ccccc2s1 | 4.41 | < 4.30 | < 4.30 |  |  | 
Fc1ccc2nc(NC(=S)Nc3ccccc3)sc2c1 | 4.33 | < 4.30 | < 4.30 |  |  | 
Fc1ccc(NC(=S)Nc2nc3ccc(F)cc3s2)cc1 | 4.46 | 4.79 | 4.32 |  |  | 
Fc1ccc2nc(NC(=S)Nc3ccc(Cl)cc3)sc2c1 | 4.51 | 4.73 | 4.32 |  |  | 
S=C(Nc1ccccc1)Nc1nc2c(Cl)cccc2s1 | 4.50 | < 4.30 | < 4.30 |  |  | 
Fc1ccc(NC(=S)Nc2nc3c(Cl)cccc3s2)cc1 | < 4.30 | < 4.30 | < 4.30 |  |  | 
Cc1ccc2nc(NC(=S)Nc3ccccc3)sc2c1 | < 4.30 | < 4.30 | < 4.30 |  |  | 
Cc1ccc2nc(NC(=S)Nc3ccc(F)cc3)sc2c1 | 4.43 | < 4.30 | < 4.30 |  |  | 
CCOc1ccc2nc(NC(=S)Nc3ccccc3)sc2c1 | 4.36 | 4.42 | < 4.30 |  |  | 
CCOc1ccc2nc(NC(=S)Nc3ccc(F)cc3)sc2c1 | 4.40 | 4.55 | < 4.30 |  |  | 
c1ccc2sc(Nc3nc4ccccc4s3)nc2c1 | 4.54 | 4.40 | < 4.30 |  |  | 
Clc1ccc2nc(Nc3nc4ccccc4s3)sc2c1 | 4.34 | < 4.30 | < 4.30 |  |  | 
Fc1ccc2nc(Nc3nc4ccc(F)cc4s3)sc2c1 | 4.76 | 4.56 | 4.32 |  |  | 
Fc1ccc2nc(Nc3nc4ccc(Cl)cc4s3)sc2c1 | 4.39 | < 4.30 | 4.38 |  |  | 
Fc1ccc2nc(Nc3nc4c(Cl)cccc4s3)sc2c1 | 4.44 | < 4.30 | < 4.30 |  |  | 
Cc1ccc2nc(Nc3nc4ccccc4s3)sc2c1 | 4.47 | 4.31 | < 4.30 |  |  | 
CCOc1ccc2nc(Nc3nc4ccccc4s3)sc2c1 | 4.43 | < 4.30 | < 4.30 |  |  | 
CCOc1ccc2nc(Nc3nc4ccc(F)cc4s3)sc2c1 | 4.41 | 4.58 | 4.48 |  |  | 
Fc1ccc2nc(Nc3nc4ccccc4s3)sc2c1 | < 4.30 | 4.39 | < 4.30 | 4.36 |  | 
Clc1cccc2sc(Nc3nc4ccccc4s3)nc12 | < 4.30 | < 4.30 | 4.53 |  |  | 
Cc1ccc2nc(Nc3nc4ccc(F)cc4s3)sc2c1 | < 4.30 | < 4.30 | 4.53 |  |  | 
COc1cc([C@@H]2c3cc4c(cc3[C@@H](O[C@@H]3O[C@@H]5CO[C@@H](C)O[C@H]5[C@H](O)[C@H]3O)[C@H]3COC(=O)[C@H]23)OCO4)cc(OC)c1O [ETOPOSIDE] |  |  | 4.73 |  | 9 | 9
